In ChEMBL document CHEMBL4049434, “Radiolabeled Dibenzodiazepinone-Type Antagonists Give Evidence of Dualsteric Binding at the M2 Muscarinic Acetylcholine Receptor” (J Med Chem, 2017):

Tests used:
[1] = biological target: T1, Muscarinic acetylcholine receptor M2 (Homo sapiens, UniProt P08172); assay: Displacement of [3H]NMS from human muscarinic acetylcholine receptor M2 expressed in CHOK9 cells after 3 hrs by liquid scintillation counting assay; type: cell-based; conditions: read-out: Ki
T1 sequence (P08172 whole entry): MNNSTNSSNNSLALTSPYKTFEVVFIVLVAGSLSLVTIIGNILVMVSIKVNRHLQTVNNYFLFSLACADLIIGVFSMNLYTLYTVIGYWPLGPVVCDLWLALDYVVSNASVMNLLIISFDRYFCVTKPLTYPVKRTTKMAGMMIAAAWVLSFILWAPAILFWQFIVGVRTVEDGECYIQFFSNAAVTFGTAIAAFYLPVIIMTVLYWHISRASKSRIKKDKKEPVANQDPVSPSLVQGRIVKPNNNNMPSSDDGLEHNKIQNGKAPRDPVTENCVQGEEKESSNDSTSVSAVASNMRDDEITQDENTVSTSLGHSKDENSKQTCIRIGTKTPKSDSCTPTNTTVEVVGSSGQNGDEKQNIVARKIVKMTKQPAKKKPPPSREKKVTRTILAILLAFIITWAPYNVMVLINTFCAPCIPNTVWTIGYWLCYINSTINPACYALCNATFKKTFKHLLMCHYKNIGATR

[2] = biological target: T1, Muscarinic acetylcholine receptor M2; assay: Binding affinity to human muscarinic acetylcholine receptor M2 expressed in live adherent CHOK9 cells after 2 hrs by liquid scintillation counting assay; type: cell-based
How it was run: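 Live adherent CHO-hM2 cells in L15 medium with 1% BSA, 23 ± 1 °C, 2 h incubation. Competition at 2 nM radioligand; additional 4, 8, 15 and 30 nM in W84 experiments. […] Saturation data fitted one-site; competition by four-parameter logistic fits; at least three experiments in triplicate.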

[3] = biological target: T1, Muscarinic acetylcholine receptor M2; assay: Binding affinity to human muscarinic acetylcholine receptor M2 expressed in CHOK9 cell homogenate after 2 hrs by liquid scintillation counting assay; conditions: read-out: Kd(app)
How it was run: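 CHO-hM2 cell homogenates (25–30 μg protein/well) in L15 medium with 1% BSA, 23 ± 1 °C, 2 h with tritiated dimeric radioligand. Competition used 0.5 nM radioligand; additional 0.4, 1, 2 and 4 nM in W84 experiments. […] Four-parameter logistic fits; at least three experiments in triplicate.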

[4] = biological target: T1, Muscarinic acetylcholine receptor M2; assay: Binding affinity to human muscarinic acetylcholine receptor M2 expressed in CHOK9 cell homogenate assessed as saturation binding after 2 hrs by liquid scintillation counting assay

What does the source list for `O=C(O)C(F)(F)F.O=C(O)C(F)(F)F.O=C(O)C(F)(F)F.O=C(O)C(F)(F)F.[3H]CC([3H])C(=O)NC1CN(CCCCC2CCN(CC(=O)N3c4ccccc4NC(=O)c4ccccc43)CC2)CCN(CCCCC2CCN(CC(=O)N3c4ccccc4NC(=O)c4ccccc43)CC2)C1` (centres undefined)?
Ki [1]: 0.71 nM; Kd [2]: 8.4 nM; Kd [3]: 3 to 4.6 nM; Kd [4]: 4.6 nM
